# An excerpt weighted towards active compounds, which were near 1.6% of everything screened.
# TRAIL sens C8 = viability loss with TRAIL in NB7+C8 cells, primary screen, TRAIL sensitizer project, cell-based, ATPlite luminescence. hit rate 1% among 360,000. inhibition (viability loss, TRAIL sensitization), % at 10 µM;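 active means compounds causing at least 50% loss of cell viability in the single-dose screen, relative to plate controls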
# FLuc stim CS = FLuc activators, initial screening, artefact control for FLuc-dependent activation tests, biochemical, ATPlite luminescence. Luciferin 4-monooxygenase (Photinus pyralis), P08659. ATPlite luciferase biochemical, 10 min; 0 = ATP-free wells, 1 = DMSO control. activation factor at 10 µM. 200,000 tested, under 10 active. AID 1027, 2008;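 active means luciferase activation factor, scaled between plate controls, of at least 2 with compound at 10 µM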
# Target sequence (P08659 whole entry, looked up): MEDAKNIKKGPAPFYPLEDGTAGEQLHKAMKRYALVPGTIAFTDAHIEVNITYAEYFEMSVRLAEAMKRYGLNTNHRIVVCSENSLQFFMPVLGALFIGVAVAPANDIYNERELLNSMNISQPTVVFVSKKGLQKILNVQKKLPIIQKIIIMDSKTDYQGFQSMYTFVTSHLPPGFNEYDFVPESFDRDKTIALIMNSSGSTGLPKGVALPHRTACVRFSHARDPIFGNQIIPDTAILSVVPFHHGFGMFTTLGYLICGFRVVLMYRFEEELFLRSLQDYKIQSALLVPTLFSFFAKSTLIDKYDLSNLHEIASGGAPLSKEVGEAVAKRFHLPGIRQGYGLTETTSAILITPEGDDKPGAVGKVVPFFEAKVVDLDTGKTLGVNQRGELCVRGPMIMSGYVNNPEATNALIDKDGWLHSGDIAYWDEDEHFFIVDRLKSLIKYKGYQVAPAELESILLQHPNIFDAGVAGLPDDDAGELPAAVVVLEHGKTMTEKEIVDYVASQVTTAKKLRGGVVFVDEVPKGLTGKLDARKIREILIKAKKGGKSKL
#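 System: Luciferase/luciferin detection reagent, cell-free biochemical luciferase assay | Medium: PBS buffer for ATP | Dosing: Test compounds dosed from 2 mM stocks in 100% DMSO | Timing: 10 min at ambient temperature | Signal: Luminescence measurement of luciferase light output | Evaluation: Luciferase activation, seen as luminescence increase over controls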
# PPC-1+TRAIL kill = compounds killing PPC-1 cancer cells with TRAIL present, primary screen, TRAIL potentiator project, ATPLite luminescence, uHTS. PPC-1 cells + TRAIL, ATPLite viability luminescence. hit rate 0.41% among 220,000. cell killing (% activity), % at 4 µM or 5 µM;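 active means cell killing above 50% in the first pass at 4 µM, then a duplicate retest at 5 µM averaging 50% or more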;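 further: plate controls were cells with TRAIL plus DMSO for no effect and medium-only wells lacking cells for full effect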
# FLuc inh counter = firefly luciferase enzyme inhibitors, primary screen, artefact control for luciferase-based inhibitor screens, biochemical, luminescence, ATPLite | 10 min | inhibition, % at 10 µM | hit rate 1.5% among 200,000;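 active means inhibition above about 50% when tested at 10 µM, limit read from the data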
# PPC-1 tox = cytotoxicity in PPC-1 cells, confirmation, cytotoxicity control for TRAIL apoptosis potentiator project, cell-based, ATP content luminescence; shares compounds with PPC-1+TRAIL kill; PPC-1 viability, ATPlite luminescence, overnight; cytotoxicity, % at 5 µM; hit rate 50% among 1,200; AID 1447, 2008;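 active means reconfirmed compounds whose average cytotoxicity reaches 50% or more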;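 further: 0% = DMSO-treated cells and 100% = wells holding medium but no cells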
# * hit, by the source's call; / = no result shown.
SMILES,TRAIL sens C8,FLuc stim CS,PPC-1+TRAIL kill,FLuc inh counter,PPC-1 tox
COc1ccc(CNc2cc(C)ccn2)cc1,-2.6,/,/,/,/
COc1ccc(-c2cn3cc(C)ccc3n2)cc1OC,71.8*,0.1,74.5*,87.9*,72.6*
CN(C)c1ccc(N=Nc2ccccc2C(=O)OCC(=O)NCC2CCCCC2)cc1,22.3,0.5,18.1,48.0,/
Cc1ccc(-c2sc(C(=O)NN)c(C)c2C#N)cc1,34.4,/,73.1*,/,76.0*
COc1ccc(/C=C/c2nc3ccccc3n2Cc2ccc(OC)c(OC)c2)cc1,32.9,0.2,55.9*,83.1*,54.8*
CCN1C(=O)C2(C(C#N)=C(N)Oc3cc(C)oc(=O)c32)c2ccccc21 (configuration not stated),4.8,1,-9.9,-0.3,1.5
N#Cc1ccc(CN2CCN(CC(=O)NCCc3ccc(Cl)cc3Cl)CC2)cc1,-9.4,/,/,/,/
CC1CCCN(c2ccc3nc4ccccc4c(=O)n3n2)C1 (configuration not stated),77.5*,0.1,82.8*,93.8*,82.9*
COc1ccc(C2NCCc3c2[nH]c2ccccc32)cc1CN1CCc2cc(OC)c(OC)cc2C1C (configuration not stated),9.3,/,13.3,/,33.8
COc1ccccc1/C=C/c1nc2ccccc2c(=O)o1,6.6,/,/,/,/
Brc1ccc(N=Nc2ccc3ccccc3n2)cc1,91.7*,/,93.8*,/,93.4*
CCOc1nc(Nc2ccc(OC)cc2)nc(OCC)n1,14.5,1,4.0,-1.2,/
O=c1[nH]cnc2cc(-c3ccccc3)sc12,20.0,0.5,29.8,48.6,/
N#Cc1c(-n2cccc2/C=N/O)sc2c1CCCC2,13.4,1,10.7,-4.8,/
O=C(Nc1cccc(S(=O)(=O)C(F)F)c1)c1ccc(S(=O)(=O)N2CCOCC2)cc1,21.4,1.1,-3.9,-8.3,-6.1
CC(=O)c1c(C)nc(C)nc1NC(=O)C(C)C,10.0,0.9,10.2,5.5,/
CCOC(=O)Cc1csc(NC(=O)c2cccc(N3C(=O)CCC3=O)c2)n1,-9.4,1,4.0,-2.3,/
Cc1ccc2oc(/N=C(\N)NC(=O)C(C)(C)C)nc2c1,86.3*,/,83.2*,/,83.1*
Cc1c(NC(=O)COC(=O)c2cc3c4ccccc4n(C)c3s2)c(=O)n(-c2ccccc2)n1C,1.7,1,10.9,0.0,/
O=[N+]([O-])c1ccc(-c2cn3ccccc3n2)cc1,28.0,/,/,/,/
O=C(/C=C/c1ccccc1)c1c[nH]c2ccccc12,57.6*,/,61.0*,/,66.1*
O=C(Nc1ccccc1O)c1ccc(NC(=O)C2CC2)cc1,14.2,/,/,/,/
COc1ccc(S(=O)(=O)Nc2ccccc2-c2nnn(CC(=O)Nc3ccccc3OC)n2)cc1,3.8,1.1,7.0,-10.4,/
CCc1ccc(OCC(=O)N/N=C(\C)c2ccc(O)cc2O)cc1,19.1,1.1,7.3,-5.3,/
COCCSc1ccccc1C(=O)NCc1ccc(S(N)(=O)=O)cc1,4.2,1,6.0,-1.5,7.0
SMILES,TRAIL sens C8,FLuc stim CS,PPC-1+TRAIL kill,FLuc inh counter,PPC-1 tox
CCc1ccc(Nc2nnc(SCC(=O)N(C)C3CCS(=O)(=O)C3)s2)cc1 (configuration not stated),70.5*,/,70.3*,/,67.6*
COc1ccc(Cl)cc1-c1nc(SCC(=O)N(C)CCC#N)n[nH]1,-5.3,1,-9.8,-3.7,-9.7
Cc1ccc(-c2nnc(Nc3ccccc3)o2)cc1,80.6*,0.1,83.5*,88.2*,85.0*
O=C(N/N=C/c1cccc([N+](=O)[O-])c1)c1ccc2c(c1)OCCO2,68.1*,0.2,68.5*,84.2*,67.9*
OC(c1cc(F)cc(Cl)c1)c1ncc(-c2ccc(Cl)cc2)[nH]1 (configuration not stated),15.8,/,/,/,/
COc1nc(OC)nc(N2CCC(C(=O)NCc3cccs3)CC2)n1,-3.6,1,-1.3,-2.7,1.7
O=c1cc(-c2ccccc2)[nH]c2nc3ccccc3n12,84.4*,0.2,69.9*,84.1*,64.7*
CCCOc1ccc2cc(-c3ccccn3)c(=O)oc2c1,89.1*,0.1,79.2*,92.3*,80.4*
Cc1ccc(NC(=S)Nc2cccc3cnccc23)cc1,2.9,1,27.0,4.1,/
O=C(CSc1nnc(-c2ccccc2)n1-c1ccc(Cl)cc1)N/N=C/c1ccco1,-6.0,1.1,7.6,-7.6,/
COc1ccc(CSc2nc3ccccc3[nH]2)cc1,68.5*,0.2,57.7*,81.7*,55.2*

# Screens: PubChem, Sanford-Burnham Center for Chemical Genomics
